ChEMBL document CHEMBL1137651 (Antimicrob Agents Chemother, 2007)
Values after ≈ are worked out from the molar mass of the structure shown. Active and inactive are the calls of the source. The rule behind the calls is not given here.

How the values were obtained:
Homo sapiens [1] = test: fCmax in Mycobacterium tuberculosis H37Rv ATCC 2517-infected patient serum at 600 mg/day, po; assay type: ADME, organism-based
Homo sapiens [2] = test: fAUC (0 to infinity) in Mycobacterium tuberculosis H37Rv ATCC 2517-infected patient serum at 600 mg/day, po; assay type: ADME, organism-based
[3] = AUC (0 to 168 hrs) in Mycobacterium tuberculosis H37Rv ATCC 2517-infected patient serum at 600 mg/day, po; assay type: ADME, organism-based, Plasma; design: time < 168 hr, dose 600 mg/day, route oral; details: human
Homo sapiens [4] = test: fCmax in Mycobacterium tuberculosis H37Rv ATCC 2517-infected patient serum at 2100 mg, po administered twice a week; assay type: ADME, organism-based; details: in vivo
Homo sapiens [5] = test: fCmax in Mycobacterium tuberculosis H37Rv ATCC 2517-infected patient serum at 4200 mg, po administered once a week; assay type: ADME, organism-based; details: in vivo
Homo sapiens [6] = test: fAUC (0 to 168 hrs) in Mycobacterium tuberculosis H37Rv ATCC 2517-infected patient serum at 2100 mg, po administered twice a week; assay type: ADME, organism-based; details: in vivo
Homo sapiens [7] = test: fAUC (0 to 168 hrs) in Mycobacterium tuberculosis H37Rv ATCC 2517-infected patient serum at 4200 mg, po administered once a week; assay type: ADME, organism-based; details: in vivo
[8] = AUC (0 to 168 hrs) in Mycobacterium tuberculosis H37Rv ATCC 2517-infected hollow fiber system based in vitro pharmacokinetic-pharmacodynamic tuberculosis model; assay type: ADME; design: time < 168 hr
In short: (§1)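 Samples were cleaned up by solid-phase extraction and quantified by LC-MS (C18 column, 25 mM ammonium acetate/acetonitrile 58:42).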

[9] = AUC (0 to 168 hrs) in Mycobacterium tuberculosis H37Rv ATCC 2517-infected hollow fiber system based in vitro pharmacokinetic-pharmacodynamic tuberculosis model administered at dose simulating 4200 mg once weekly schedule; assay type: ADME; design: time < 168 hr, dose 4200 mg; in short: as §1
[10] = system: Mycobacterium tuberculosis; test: Antimycobacterial activity against Mycobacterium tuberculosis H37Rv ATCC 2517 infected in hollow fiber system based in vitro pharmacokinetic-pharmacodynamic tuberculosis model assessed as microbial killing administered at simulated dose of 600 mg/day for 7 days; assay type: functional
In short: (§2)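 Hollow-fiber model at 37°C with 5% CO2. […] Schedules were daily for 7 days, twice weekly (day 0 and 3.5) or once weekly, plus an untreated control. Peripheral samples were taken daily for 7 days, saline-washed twice and plated on 7H10 agar; kill is relative to baseline.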

[11] = system: Mycobacterium tuberculosis; test: Post antibiotic effect against Mycobacterium tuberculosis H37Rv ATCC 2517 infected hollow fiber system based in vitro pharmacokinetic-pharmacodynamic tuberculosis model at 2 mg/L administered for 7 hrs; assay type: functional
In short: (§3)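 Broth cultures grown 4 days were exposed at 10^6 CFU/ml to the stated concentration and duration. They were then washed twice by centrifugation (2,000 x g, 10 min) and resuspended in fresh broth, shaken at 37°C in 5% CO2, and sampled every other day for agar counts. PAE equals the time for exposed cultures to grow 1 log10 CFU/ml minus that for controls. The study was performed twice.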

[12] = system: Mycobacterium tuberculosis; test: Post antibiotic effect against Mycobacterium tuberculosis H37Rv ATCC 2517 infected hollow fiber system based in vitro pharmacokinetic-pharmacodynamic tuberculosis model at 7 mg/L administered for 1 hr; assay type: functional; in short: as §3
[13] = system: Mycobacterium tuberculosis; test: Post antibiotic effect against Mycobacterium tuberculosis H37Rv ATCC 2517 infected hollow fiber system based in vitro pharmacokinetic-pharmacodynamic tuberculosis model at 7 mg/L administered for 2 hrs; assay type: functional
[14] = system: Mycobacterium tuberculosis; test: Post antibiotic effect against Mycobacterium tuberculosis H37Rv ATCC 2517 infected hollow fiber system based in vitro pharmacokinetic-pharmacodynamic tuberculosis model at 14 mg/L administered for 0.5 hrs; assay type: functional; in short: as §3
[15] = system: Mycobacterium tuberculosis; test: Antimycobacterial activity against drug-sensitive Mycobacterium tuberculosis H37Rv ATCC 2517-infected hollow fiber system based in vitro pharmacokinetic-pharmacodynamic tuberculosis model assessed as rate constant for maximal bacterial growth; assay type: functional
[16] = system: Mycobacterium tuberculosis; test: Antimycobacterial activity against drug-sensitive Mycobacterium tuberculosis H37Rv ATCC 2517-infected hollow fiber system based in vitro pharmacokinetic-pharmacodynamic tuberculosis model assessed as concentration needed to achieve 50% effect on maximal growth rate; assay type: functional
[17] = system: Mycobacterium tuberculosis; test: Antimycobacterial activity against drug-sensitive Mycobacterium tuberculosis H37Rv ATCC 2517-infected hollow fiber system based in vitro pharmacokinetic-pharmacodynamic tuberculosis model assessed as sigmoidicity constant for drug effect on microbial growth; assay type: functional
[18] = system: Mycobacterium tuberculosis; test: Antimycobacterial activity against drug-sensitive Mycobacterium tuberculosis H37Rv ATCC 2517-infected hollow fiber system based in vitro pharmacokinetic-pharmacodynamic tuberculosis model assessed as rate constant for maximal bacterial kill; assay type: functional
[19] = system: Mycobacterium tuberculosis; test: Antimycobacterial activity against drug-sensitive Mycobacterium tuberculosis H37Rv ATCC 2517-infected hollow fiber system based in vitro pharmacokinetic-pharmacodynamic tuberculosis model assessed as concentration needed to achieve 50% maximal killing rate; assay type: functional
[20] = system: Mycobacterium tuberculosis; test: Antimycobacterial activity against drug-sensitive Mycobacterium tuberculosis H37Rv ATCC 2517-infected hollow fiber system based in vitro pharmacokinetic-pharmacodynamic tuberculosis model assessed as sigmoidicity constant for microbial killing; assay type: functional
[21] = Clearance in Mycobacterium tuberculosis H37Rv ATCC 2517-infected hollow fiber system based in vitro pharmacokinetic-pharmacodynamic tuberculosis model; assay type: ADME, organism-based
[22] = AUC in Mycobacterium tuberculosis H37Rv ATCC 2517-infected hollow fiber system based in vitro pharmacokinetic-pharmacodynamic tuberculosis model at 14 mg/L for 0.5 hrs; assay type: ADME
[23] = AUC in Mycobacterium tuberculosis H37Rv ATCC 2517-infected hollow fiber system based in vitro pharmacokinetic-pharmacodynamic tuberculosis model at 7 mg/L for 1 hr; assay type: ADME
[24] = AUC in Mycobacterium tuberculosis H37Rv ATCC 2517-infected hollow fiber system based in vitro pharmacokinetic-pharmacodynamic tuberculosis model at 7 mg/L for 2 hrs; assay type: ADME
[25] = AUC in Mycobacterium tuberculosis H37Rv ATCC 2517-infected hollow fiber system based in vitro pharmacokinetic-pharmacodynamic tuberculosis model at 2 mg/L for 7 hrs; assay type: ADME
[26] = system: Mycobacterium tuberculosis; test: Antimycobacterial activity against Mycobacterium tuberculosis H37Rv ATCC 2517 infected in hollow fiber system based in vitro pharmacokinetic-pharmacodynamic tuberculosis model assessed as microbial killing administered at simulated dose of 4200 mg, po once weekly; assay type: functional, organism-based; in short: as §2
[27] = system: Mycobacterium tuberculosis; test: Antimycobacterial activity against Mycobacterium tuberculosis H37Rv ATCC 2517 infected in hollow fiber system based in vitro pharmacokinetic-pharmacodynamic tuberculosis model assessed as microbial killing administered at simulated dose of 2100 mg, po twice weekly; assay type: functional, organism-based; in short: as §2
[28] = system: Mycobacterium tuberculosis; test: Drug uptake in Mycobacterium tuberculosis H37Rv ATCC 2517-infected hollow fiber system based in vitro pharmacokinetic-pharmacodynamic tuberculosis model; assay type: ADME, organism-based
In short: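 Log-phase culture was adjusted to 10^6 CFU/ml in 7H9 broth held at 37°C or 0°C, then given 0, 2, 7 or 14 mg/liter drug. Samples taken at 0, 5, 15, 30 and 60 min were spun through silicone oil, and drug in the pellet was measured by LC-MS. Values at 0°C (cell-wall binding) were subtracted from those at 37°C. Cell volume was estimated from protein by BCA. Run in triplicate.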

[29] = system: Mycobacterium tuberculosis; test: microbe, parasite or virus in culture

**Q.** For CO[C@H]1/C=C/O[C@@]2(C)Oc3c(C)c(O)c4c(O)c(c(/C=N/N5CCN(C)CC5)c(O)c4c3C2=O)NC(=O)/C(C)=C\C=C\[C@H](C)[C@H](O)[C@@H](C)[C@@H](O)[C@@H](C)[C@H](OC(C)=O)[C@@H]1C [RIFAMPIN], which fCmax (Homo sapiens [1]) is on record?
**A.** 2 mg/L

**Q.** And the fAUC (Homo sapiens [2])?
**A.** 16000 ng·h/mL

**Q.** What about the AUC at 168 h [3] of the same compound?
**A.** 112000 ng·h/mL

**Q.** What about the fCmax (Homo sapiens [4]) of the same compound?
**A.** 7 mg/L

**Q.** What about the fCmax (Homo sapiens [5]) of the same compound?
**A.** 14 mg/L

**Q.** What about the fAUC (Homo sapiens [6]) of the same compound?
**A.** 112000 ng·h/mL

**Q.** What about the fAUC (Homo sapiens [7]) of the same compound?
**A.** 112000 ng·h/mL

**Q.** And the AUC(0-t) at 168 h [8]?
**A.** 122000 ng·h/mL

**Q.** What about the AUC(0-t) at 168 h [9] of the same compound?
**A.** 14000 ng·h/mL

**Q.** And the CFU [10]?
**A.** 1.95 mL⁻¹

**Q.** And the PAE [11]?
**A.** 5.2 days

**Q.** And the PAE [12]?
**A.** 12 days

**Q.** And the PAE [13]?
**A.** 12.9 days

**Q.** What about the PAE [14] of the same compound?
**A.** 19.3 days

**Q.** And the Kgmax [15]?
**A.** 9.756 ×10⁻³ log10CFU/ml/hr

**Q.** What about the C50g [16] of the same compound?
**A.** 1932 mg/L

**Q.** What about the Hg [17] of the same compound?
**A.** 0.361

**Q.** What about the Kkmax [18] of the same compound?
**A.** 15.829 ×10⁻³ log10CFU/ml/hr

**Q.** What about the C50k [19] of the same compound?
**A.** 7.652 mg/L

**Q.** What about the Hk [20] of the same compound?
**A.** 1.388

**Q.** What about the CL [21] of the same compound?
**A.** 99 L/h

**Q.** And the AUC at 0.5 h, 14 mg/L [22]?
**A.** 7000 ng·h/mL

**Q.** And the AUC at 1 h, 7 mg/L [23]?
**A.** 7000 ng·h/mL

**Q.** What about the AUC at 2 h, 7 mg/L [24] of the same compound?
**A.** 14000 ng·h/mL

**Q.** And the AUC at 7 h, 2 mg/L [25]?
**A.** 14000 ng·h/mL

**Q.** And the Activity [26]?
**A.** Active

**Q.** What about the Activity [27] of the same compound?
**A.** Active

**Q.** And the Drug uptake [28]?
**A.** Dose-dependent effect

**Q.** What about the MIC90 [29] of the same compound?
**A.** 0.125 µg/mL (≈ 0.152 µM)
